Measurements from ChEMBL document CHEMBL3588752, “Synthesis and in Vitro Anticancer Activity of the First Class of Dual Inhibitors of REV-ERBβ and Autophagy” (J Med Chem, 2015).
Active and inactive are the calls of the source. The calls are words filed in the database; no cut-off is given here.

Tests used:
BT-474 [1] = test: Cytotoxicity against human BT474 cells assessed as reduction in cell number incubated for 72 hrs; format: functional, cell-based; settings: BT-474, 72 h
Method in brief: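 Cells seeded at 2000/well and left overnight, then exposed 72 h to seven 3-fold serial dilutions from 100 µM. Cell number read by CyQUANT DNA dye (independent of metabolism), relative to vehicle as 100%. BT-474 grown in high-glucose DMEM, 4 mM L-glutamine, 10% FBS, 0.25 mM pyruvate.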

HMEC = test: Cytotoxicity against HMEC cells assessed as reduction in cell number incubated for 72 hrs; format: cell-based; settings: Homo sapiens
[2] = Inhibition of cell proliferation of breast cancer cells (unknown origin); format: functional, cell-based; settings: Cancer cell lines
MCF7 = test: Cytotoxicity against human MCF7 cells assessed as reduction in cell number incubated for 72 hrs; format: functional, cell-based; settings: MCF7, 72 h
Method in brief: (§1)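 Grown in high-glucose DMEM with 4 mM L-glutamine, 10% FBS and 0.5 mM sodium pyruvate. Seeded at 2000 cells/well overnight, then treated 72 h with seven 3-fold dilutions from 100 µM. Cell number by CyQUANT, % of vehicle. IC50 by log(inhibitor)–response fit, mean ± SEM, n ≥ 6.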

LNCaP [3] = test: Cytotoxicity against human LNCAP cells assessed as reduction in cell number incubated for 72 hrs; format: functional, cell-based
Method in brief: (§2)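 RPMI-1640 with 4 mM L-glutamine and 10% FBS for culture. 2000 cells/well seeded overnight, then 72 h exposure to seven 3-fold dilutions (top 100 µM; top 900 µM for the reference autophagy inhibitor in MDA-MB-361). Cell number by CyQUANT relative to vehicle. IC50 from concentration–response curves, mean ± SEM, n ≥ 6.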

[4] = Cytotoxicity against human SKBR3 cells assessed as reduction in cell number incubated for 72 hrs; format: functional, cell-based; settings: SK-BR-3, 72 h
Method in brief: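 McCoy's medium plus 10% FBS; 2000 cells/well, overnight attachment, 72 h treatment with seven 3-fold dilutions from 100 µM (900 µM top for the reference autophagy inhibitor). CyQUANT cell number as % of vehicle. IC50 by log(inhibitor)–response fitting, mean ± SEM of ≥6 experiments.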

MDA-MB-361 = test: Cytotoxicity against human MDA-MB-361 cells assessed as reduction in cell number incubated for 72 hrs; format: functional, cell-based; settings: MDA-MB-361, 72 h; method in brief: as §2
LNCaP [5] = test: Reduction in GFP expression in human LNCAP cells transfected with plasmids co-expressing GFP and shRNAs against REV-ERBbeta followed by compound treatment 24 hrs post-transfection and measured 48 hrs post dose; format: functional, cell-based
[6] = Inhibition of cell proliferation of lung cancer cells (unknown origin); format: functional, cell-based; settings: Cancer cell lines
HepG2 [7] = test: Reduction in GFP expression in human HepG2 cells transfected with plasmids co-expressing GFP and shRNAs against REV-ERBbeta followed by compound treatment 24 hrs post-transfection and measured 48 hrs post dose; format: functional, cell-based
HepG2 [8] = test: Cytotoxicity against human HepG2 cells assessed as reduction in cell number incubated for 72 hrs; format: functional, cell-based; settings: HepG2, 72 h; method in brief: as §1
[9] = Inhibition of cell proliferation of PDAC cells (unknown origin); format: functional, cell-based
[10] = Reduction in GFP expression in human SKBR3 cells transfected with plasmids co-expressing GFP and shRNAs against REV-ERBbeta followed by compound treatment 24 hrs post-transfection and measured 48 hrs post dose; format: functional, cell-based; settings: SK-BR-3
BT-474 [11] = test: Lysosomotropic activity in human BT474 cells assessed as […] incubated for 24 hrs by lysosomotropy assay; format: functional, cell-based; settings: BT-474, 24 h
Method in brief: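 Seeded at 2000 cells/well overnight, then treated. Lysosomal staining (LysoTracker fluorescence) measured 24 h post-treatment. IC50 from concentration–response plots, mean ± SEM, N ≥ 6.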

[12] = Toxicity against human BT474 cells assessed as reduction in cell number at 10 uM incubated for 16 hrs; format: cell-based; settings: bt-474, 16 h
[13] = molecular target: T1, Nuclear receptor subfamily 1 group D member 2 (Homo sapiens) (UniProt Q14995); test: Inhibition of REV-ERBbeta (unknown origin) expressed in HEK293 cells incubated for 24 hrs assessed as inhibition of receptor-mediated transcriptional repression by REV-ERB luciferase reporter assay; format: cell-based
T1 sequence (whole entry): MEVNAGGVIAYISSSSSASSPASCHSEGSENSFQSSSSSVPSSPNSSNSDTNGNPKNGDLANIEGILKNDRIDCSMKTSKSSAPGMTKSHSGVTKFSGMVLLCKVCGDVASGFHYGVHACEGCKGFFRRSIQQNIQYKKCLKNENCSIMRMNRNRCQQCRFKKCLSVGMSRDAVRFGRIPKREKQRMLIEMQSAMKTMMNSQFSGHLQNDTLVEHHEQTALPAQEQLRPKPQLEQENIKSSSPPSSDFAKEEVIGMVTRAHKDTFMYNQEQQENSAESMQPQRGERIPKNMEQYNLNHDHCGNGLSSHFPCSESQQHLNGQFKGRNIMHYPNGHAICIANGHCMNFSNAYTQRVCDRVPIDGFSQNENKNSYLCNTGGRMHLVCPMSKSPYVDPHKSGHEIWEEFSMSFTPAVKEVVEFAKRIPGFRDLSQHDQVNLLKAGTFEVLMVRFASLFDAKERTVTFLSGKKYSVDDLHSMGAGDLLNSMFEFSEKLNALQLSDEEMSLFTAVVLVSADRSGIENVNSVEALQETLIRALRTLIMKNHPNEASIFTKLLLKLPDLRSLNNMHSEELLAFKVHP
Method in brief: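 HEK-293 co-transfected with a REV-ERBβ expression plasmid and a reporter with two REV-ERB response elements driving Cypridina luciferase. Compounds added the next day; luciferase activity read after 24 h. IC50 from concentration–response plots, mean ± SEM, N ≥ 6.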

[14] = molecular target: T1, Nuclear receptor subfamily 1 group D member 2 (Homo sapiens); test: Inhibition of REV-ERBbeta in human BT474 cells assessed as increase in BMAL1 expression at 10 uM incubated for 16 hrs by immunoblot method; settings: BT-474
BT-474 [15] = test: Inhibition of autophagy in human BT474 cells assessed as increase in LC3-II protein levels at 10 uM by immunoblot method; format: functional, cell-based
Method in brief: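 BT-474 exposed 4 h at 10 µM. Protein extracted in RIPA buffer and immunoblotted for LC3B and GAPDH in TBS-T with 5% BSA. HRP secondary at 1:20000, ECL detection. Band densitometry reported as LC3B/GAPDH ratio.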

| Compound | IC50 (BT-474 [1]) | IC50 (HMEC) | other results |
| --- | --- | --- | --- |
| COc1ccc(CNC2(c3ccccc3F)CCCC2)cc1CN1CCN(C)CC1 | > 100 µM |  |  |
| Oc1ccc(CNC2(c3ccccc3F)CCCC2)cc1CN1CCNCC1 | 31.9 µM | > 100 µM |  |
| Oc1ccc(CNC2(c3ccccc3F)CCCC2)cc1CN1CCCCC1 | 35.6 µM | > 100 µM |  |
| CN1CCN(Cc2ccc(CNC3(c4ccccc4F)CCCC3)cc2)CC1 | > 100 µM |  |  |
| CC1CCC(Cc2cccc(CNC3(c4ccccc4F)CCCC3)c2)CC1 (mixture of isomers) | > 100 µM |  |  |
| CC(NCc1ccc(O)c(CN2CCN(C)CC2)c1)c1ccccc1F (stereo unspecified) | > 100 µM |  |  |
| CN1CCN(Cc2cc(CNC3(c4cccc(F)c4)CCCC3)ccc2O)CC1 | 14.2 µM | > 100 µM |  |
| CC(=O)N1CCN(Cc2cc(CNC3(c4ccccc4F)CCCC3)ccc2O)CC1 | > 100 µM |  |  |
| COc1ccccc1C1(NCc2ccc(O)c(CN3CCN(C)CC3)c2)CCCC1 | 31.1 µM | 17.4 µM |  |
| COc1cccc(C2(NCc3ccc(O)c(CN4CCN(C)CC4)c3)CCCC2)c1 | 11.8 µM | 13.1 µM |  |
| CN1CCN(Cc2cc(CN(C)C3(c4ccccc4F)CCCC3)ccc2O)CC1 | > 100 µM |  |  |
| CCN(CC)CCCC(C)Nc1ccnc2cc(Cl)ccc12 (racemic) [CHLOROQUINE] |  |  | IC50 [2]: > 100 µM; IC50 (MCF7): 23.4 µM; IC50 (LNCaP [3]): 32.9 µM; IC50 [4]: 50.4 µM; IC50 (MDA-MB-361): 97 µM; Activity (LNCaP [5]): Active; IC50 [6]: > 100 µM; Activity (HepG2 [7]): Active; IC50 (HepG2 [8]): 25 µM; IC50 [9]: 10 µM; Activity [10]: Active |
| CN1CCC(Cc2cccc(CNC3(c4ccccc4F)CCCC3)c2)CC1 | 15.5 µM | > 100 µM | IC50 (BT-474 [11]): 10 µM; Activity [12]: Non-toxic; inhibition [13]: Active; inhibition [14]: Active; inhibition (BT-474 [15]): Active |
| CN1CCN(Cc2cc(CNCc3ccccc3F)ccc2O)CC1 | > 100 µM |  |  |
| Oc1ccc(CNC2(c3ccccc3F)CCCC2)cc1CN1CCOCC1 | > 100 µM |  |  |
